Data on one compound can be found in ChEMBL document CHEMBL3525971 (Drug Metab Dispos, 2011).

Data set [1] in a line: Cmax in castrated pig plasma withdrawn from portal vein at 0.8 mg/kg administered as intrajejunal dose 20 mins after ketoconazole administration by UPLC-tandem mass spectrometry. It counts as ADME, organism-based, Sus scrofa. On the set-up: dose 0.8 mg/kg. Particulars: male. The procedure, abridged:
(§1)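 Where ketoconazole was co-dosed, it was given at 10 mg/kg at the same jejunal site 20 min before. Plasma protein-precipitated with acetonitrile and analysed by UPLC-MS/MS (finasteride-d9). AUC0-6h, Cmax and t1/2 (ln2/λz) were derived by non- or compartmental analysis.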

The nature of data set [2]: Drug excretion in castrated pig bile assessed as omega-hydroxy finasteride metabolite formation by UPLC-tandem mass spectrometry. It counts as ADME, tissue-based, Sus scrofa.
The test system of data set [3] is Sus scrofa. Description: Absorption rate constant in castrated pig plasma withdrawn from femoral vein at 0.8 mg/kg administered as intrajejunal dose 20 mins after ketoconazole administration by UPLC-tandem mass spectrometry. It counts as ADME, organism-based. The conditions noted are these: in vivo, other. More on the design: dose 0.8 mg/kg.
A short description of data set [4]: Cmax in castrated pig bile at 0.8 mg/kg administered as intrajejunal dose by UPLC-tandem mass spectrometry. On the set-up: dose 0.8 mg/kg. Format: ADME, organism-based, Sus scrofa. The conditions noted are these: male.
Data set [5] can be described thus: AUC (0 to 6 hrs) in castrated pig plasma withdrawn from femoral vein at 0.2 mg/kg, iv by UPLC-tandem mass spectrometry. It counts as ADME, organism-based, Sus scrofa. More on the design: time < 6 hr, dose 0.2 mg/kg, route intravenous. The conditions noted are these: male. An outline of the steps:
as §1

Data set [6] can be described thus: AUC (0 to 6 hrs) in castrated pig plasma withdrawn from femoral vein at 0.8 mg/kg administered as intrajejunal dose 20 mins after ketoconazole administration by UPLC-tandem mass spectrometry. More on the design: time < 6 hr, dose 0.8 mg/kg. Format: ADME, organism-based, Sus scrofa. Particulars: male. The procedure, abridged:
as §1

A short description of data set [7]: Cmax in castrated pig bile at 0.2 mg/kg, iv by UPLC-tandem mass spectrometry. Format: ADME, organism-based, Sus scrofa. The conditions noted are these: male. On the set-up: dose 0.2 mg/kg, route intravenous.
Data set [8] in a line: AUC (0 to 6 hrs) in castrated pig bile at 0.8 mg/kg administered as intrajejunal dose by UPLC-tandem mass spectrometry. On the set-up: time < 6 hr, dose 0.8 mg/kg. Particulars: male. Format: ADME, organism-based, Sus scrofa.
A short description of data set [9]: Tmax in castrated pig plasma withdrawn from portal vein at 0.8 mg/kg administered as intrajejunal dose by UPLC-tandem mass spectrometry. It counts as ADME, organism-based, Sus scrofa. On the set-up: dose 0.8 mg/kg. The conditions noted are these: male. An outline of the steps:
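Portal, hepatic and femoral vein plasma sampled over 6 h and assayed by UPLC-MS/MS. Tmax read directly from the profiles. Terminal t1/2 calculated as ln2/λz by non- or compartmental analysis; values below LLOQ after Cmax excluded.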

The nature of data set [10]: Drug excretion in castrated pig urine assessed as unchanged drug level at 0.2 mg/kg, iv measured during 6 hrs sampling by UPLC-tandem mass spectrometry. It counts as ADME, organism-based, Sus scrofa. On the set-up: dose 0.2 mg/kg, route intravenous. The conditions noted are these: in vivo.
The subject of data set [11] is Sus scrofa. The experiment in a line: Absorption rate constant in castrated pig plasma withdrawn from portal vein at 0.8 mg/kg administered as intrajejunal dose by UPLC-tandem mass spectrometry. Format: ADME, organism-based. More on the design: dose 0.8 mg/kg. The conditions noted are these: in vivo, other.
For data set [12], the system named is Sus scrofa. Description: Hepatic clearance in castrated pig at 0.8 mg/kg administered as intrajejunal dose 20 mins after ketoconazole administration by UPLC-tandem mass spectrometry. It counts as ADME, organism-based, Liver. More on the design: dose 0.8 mg/kg. Particulars: in vivo, other. An outline of the steps:
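Portal and hepatic vein plasma measured 0-6 h by UPLC-MS/MS. Extraction ratio derived from portal versus hepatic concentrations or AUCs; CLH then obtained as EH × liver blood flow 52 ml/min/kg × measured blood/plasma ratio.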

Data set [13] can be described thus: Apparent biliary clearance in castrated pig at 0.8 mg/kg administered as intrajejunal dose by UPLC-tandem mass spectrometry. On the set-up: dose 0.8 mg/kg. The conditions noted are these: in vivo, other. Format: ADME, organism-based, Sus scrofa, Bile.

Regarding `CC(C)(C)NC(=O)[C@H]1CC[C@H]2[C@@H]3CC[C@H]4NC(=O)C=C[C@]4(C)[C@H]3CC[C@]12C` [FINASTERIDE], the Cmax in data set [1] turned out to be 3100 nM; in [4], 1300 nM; in [7], 500 nM. Besides, in data set [2], the Drug excretion result is on record as “metabolite_not_detected”. Moreover, the ka came out at 3 h⁻¹ in [3] and 19 h⁻¹ in data set [11]. For the same compound, the figures for the area under the curve AUC(0-t) at 6 h in data set [5], in [6] and in data set [8] were 1.2 µM·h, 4.4 µM·h and 2.5 µM·h, respectively. Further, in data set [9], the Tmax was 18 min. Also, the Ae in data set [10] was found to be 0.02 µmol. In data set [12], the CLH stood at 18 mL/min/kg. Moreover, the “CL(app)” value in data set [13] was found to be 0.009 mL/min/kg.

One may read the Cmax as the maximum level reached in the sampled fluid or tissue. By AUC(0-t) is commonly meant exposure summed from dosing to a finite time, without extrapolation to infinity. A higher AUC(0-t) goes with high exposure. One may read the Tmax as the time at which the peak concentration occurs.
